Experimental data: PMC4455950 (Journal of the American Chemical Society, 2008)
Entries after “also recorded” stand apart in the source; their conditions may differ. Read-outs that look alike come from different tables or passages of the source.

Tests used:
[1] = biological target: T1, mCD1d:Ig fusion protein (dimeric CD1d) (Mus musculus, UniProt P11609); assay: Competitive binding assay on microarray; conditions: for binding with CD1d stronger than α-GalCer: relative to α-GalCer
T1 sequence (P11609 22-305 limits assumed): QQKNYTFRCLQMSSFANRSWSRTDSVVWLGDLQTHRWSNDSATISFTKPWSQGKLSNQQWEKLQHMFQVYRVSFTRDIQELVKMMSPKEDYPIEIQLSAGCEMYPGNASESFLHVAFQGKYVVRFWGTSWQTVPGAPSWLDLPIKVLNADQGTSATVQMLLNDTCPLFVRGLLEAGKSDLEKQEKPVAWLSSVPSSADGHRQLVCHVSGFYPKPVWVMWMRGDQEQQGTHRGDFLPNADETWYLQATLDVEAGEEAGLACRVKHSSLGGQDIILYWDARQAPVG
T1 sequence (P01887 21-119 partner): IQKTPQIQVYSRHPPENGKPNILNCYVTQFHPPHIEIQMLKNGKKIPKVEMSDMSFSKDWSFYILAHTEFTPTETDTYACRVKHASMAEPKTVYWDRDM
Procedure, shortened: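 Glass slides carry a covalently attached amine-linked α-GalCer analogue printed at 100 μM. Test compound (400 to 0.1 μM, 1.0% DMSO) is preincubated with dimeric mCD1d:Ig (500 nM) for 5–8 h. Mixture goes on slides 1 h at room temperature, humidified. Detection uses precomplexed biotinylated rat anti-mCD1d (20 μg/mL) plus Cy3-streptavidin (10 μg/mL), 1 h, then a 595 nm scan. Ki is fitted to a competitive surface-binding equation.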

[2] = test system: human Vα24+ NKT cell line cocultured with Hela cells transfected with human CD1d; assay: Cytokine secretion assay using human NKT cell lines; type: cell-based; conditions: for IFN-γ secretion normalized to α-GalCer / IL-4 secretion normalized to α-GalCer: 10 ng/mL glycolipid, 24 h, ELISA, relative to α-GalCer = 1.00; for IFN-γ/IL-4 ratio: IFN-γ ratio/IL-4 ratio, normalized to α-GalCer
Procedure, shortened: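 Vα24+ NKT lines come from bead-isolated leukopak T cells. They were expanded 10 days on irradiated (3000 rads) CD14-derived immature DCs with 100 ng/mL α-GalCer and 10 IU/mL IL-2. Assay: 20 000 NKT cells plus 2 × 10^4 irradiated (10 000 rads) human CD1d-transfected HeLa cells, 10 ng/mL test compound, 24 h. Supernatant IFN-γ or IL-4 by ELISA, normalised to α-GalCer; triplicate, mean ± SD.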

CD1d [3] = conditions: read-out: dissociation constant from IEF; cited from earlier work
CD1d [4] = conditions: read-out: dissociation constant from ITC; cited from earlier work

Row | binding to CD1d (in words) [1] | binding enhancement compared with parent compound 13 ([1]; relative to compound 13) | binding with CD1d stronger than α-GalCer [1] | Ki [1] | Ki versus KD,surf (fold) ([1]; solution Ki compared with KD,surf of surface α-GalCer) | SMILES | IFN-γ production (in words) [2] | IFN-γ secretion normalized to α-GalCer [2] | IL-4 secretion normalized to α-GalCer [2] | IFN-γ/IL-4 ratio [2] | Kd (CD1d [3]) | Kd (CD1d [4])
1 |  |  | approximately 1 order of magnitude |  |  | CCCCCCCCCCCCCCC(O)C(O)C(COC1OC(CO)C(O)C(O)C1O)NC(=O)CCCCCCCc1ccccc1 (centres unmarked) [Compound 13] |  | 1.80 ± 0.15 | 0.87 ± 0.27 | 2.07 ± 0.26 |  | 
2 |  |  |  | 16 ± 2.1 µM | 30–140 fold | CCCCCCCCCCCCCCCCCCCCCCCCCC(=O)N[C@@H](CO[C@H]1O[C@H](CO)[C@H](O)[C@H](O)[C@H]1O)[C@H](O)[C@H](O)CCCCCCCCCCCCCC [α-GalCer, α-galactosylceramide, reference compound] |  | 1.00 | 1.00 | 1.00 | 5.9 µM | 9.7 µM

The remaining lines, values behind:

Row | SMILES | binding to CD1d (in words) [1] | binding enhancement compared with parent compound 13 ([1]; relative to compound 13) | binding with CD1d stronger than α-GalCer [1] | Ki [1] | Ki versus KD,surf (fold) ([1]; solution Ki compared with KD,surf of surface α-GalCer) | IFN-γ production (in words) [2] | IFN-γ secretion normalized to α-GalCer [2] | IL-4 secretion normalized to α-GalCer [2] | IFN-γ/IL-4 ratio [2] | Kd (CD1d [3]) | Kd (CD1d [4])
3 | CCCCCCCCCCCCCC[C@@H](O)[C@@H](O)[C@H](CO[C@H]1O[C@H](CO)[C@H](O)[C@H](O)[C@H]1O)NC(=O)CCCCCCCCCCc1ccc(-c2ccccc2)cc1 [Compound 25] | lower binding activity |  |  |  |  | less IFN-γ production | 0.33 ± 0.001 | 0.61 ± 0.06 | 0.55 ± 0.04 |  | 
4 | CCCCCCCCCCCCCCC(O)C(O)C(COC1OC(CO)C(O)C(O)C1O)NC(=O)CCCCCCCc1ccc(F)cc1 (centres unmarked) [Compound 18] |  | approximately 1 order of magnitude | 2 order of magnitude |  |  | highest IFN-γ cytokine production; also recorded: highest IFN-γ secretion | 2.39 ± 0.13 | 0.80 ± 0.09 | 3.00 ± 0.16 |  | 
5 | CCCCCCCCCCCCCC[C@@H](O)[C@@H](O)[C@H](CO[C@H]1O[C@H](CO)[C@H](O)[C@H](O)[C@H]1O)NC(=O)CCCCCCCc1ccc(OC)cc1 [Compound 19] |  |  |  |  |  | highest IFN-γ cytokine production | 2.25 ± 0.06 | 0.79 ± 0.06 | 2.85 ± 0.10 |  | 
6 | CCCCCCCCCCCCCC[C@@H](O)[C@@H](O)[C@H](CO[C@H]1O[C@H](CO)[C@H](O)[C@H](O)[C@H]1O)NC(=O)CCCCCCCc1ccc(C(F)(F)F)cc1 [Compound 20] |  |  |  |  |  |  | 1.43 ± 0.07 | 0.76 ± 0.08 | 1.88 ± 0.08 |  | 
